Experimental data pooled from the literature.
Lines come from different studies, so protocols differ. pEC50, pIC50: −log10 of the molar value.
Cell line: MCF7
Observed: cell growth or viability

| SMILES | technique | concentration | time | quantity | value |
| --- | --- | --- | --- | --- | --- |
| CC(=NNC(=O)c1ccc(N)cc1)c1ccc(Nc2nnc(-c3ccc(Cl)cc3)c3ccccc23)cc1 | MTT | 0.625 µM | – | cell death | 56% |
| CCOC(=O)c1nn(-c2cccc(Cl)c2)/c(=N/N=C(\C)c2ccc(NC(=O)c3ccc(Cl)cc3)cc2)s1 | MTT | 0.156 µM | – | viability | 21.9% |
| Cc1nc(Nc2ccc3c(c2)/C(=C/c2ccccc2C)C(=O)N3C)c2ccccc2n1 | MTT | – | – | pIC50 | 4.67 |
| C[C@@H]1CC[C@@H]([C@](C)(O)CNCc2ccccc2F)[C@H](OCc2ccccc2)C1 | MTT | 30 µM | 72 h | inhibition | 89.6% |
| CC(=NNC(N)=S)c1ccc(Nc2nnc(-c3ccc(Cl)cc3)c3ccccc23)cc1 | MTT | 78 nM | – | cell death | 9.65% |
| CCOC(=O)c1nn(-c2cccc(Cl)c2)/c(=N/N=C(\C)c2ccc(NC(=O)c3ccccc3)cc2)s1 | MTT | 10 µM | – | viability | 2.41% |
| COc1ccc(COC[C@@](O)(CNCc2ccc(F)cc2)[C@@H]2CC[C@@H](C)C[C@H]2OCc2ccc(OC)cc2)cc1 | MTT | 30 µM | 72 h | inhibition | 101% |
| CC(=O)c1nn(-c2ccccc2Cl)/c(=N/N=C(\C)c2ccc(NC(=O)c3ccccc3)cc2)s1 | MTT | 78 nM | – | viability | 47.5% |
| C[C@H](Nc1ccc2c(c1)OCCn1cc(N3C(=O)OC[C@H]3C(F)F)nc1-2)C(N)=O | – | – | 5 days | pEC50 | 7.71 |
| CC(=O)Nc1ccc(Oc2nnc(-c3ccc(Cl)cc3)c3ccccc23)cc1 | MTT | 0.625 µM | 24 h | viability | 4.91% |
| COc1ccc(COC[C@@](O)(CNCc2ccccc2)[C@@H]2CC[C@@H](C)C[C@H]2OCc2ccc(OC)cc2)cc1 | MTT | 10 µM | 72 h | inhibition | 96.2% |
| CC(=O)c1nn(-c2ccc(C)cc2)/c(=N/N=C(\C)c2ccc(NC(=O)c3ccccc3)cc2)s1 | MTT | 5 µM | – | viability | 6.47% |
| C=C(COCc1ccc(F)cc1)[C@@H]1CC[C@@H](C)C[C@H]1OCc1ccc(F)cc1 | MTT | 30 µM | 72 h | inhibition | 46.2% |
| O=C(Nc1ccc(Oc2nnc(-c3ccc(Cl)cc3)c3ccccc23)cc1)c1cccc([N+](=O)[O-])c1 | MTT | 2.5 µM | 24 h | viability | 4.87% |
| COc1ccc(CNC[C@@](C)(O)[C@@H]2CC[C@@H](C)C[C@H]2OCc2ccccc2)cc1 | MTT | 10 µM | 72 h | inhibition | 92.4% |
| CC(=NNC(=O)c1ccccc1Br)c1ccc(Nc2nnc(-c3ccc(Cl)cc3)c3ccccc23)cc1 | MTT | 1.25 µM | 24 h | viability | 31.3% |
| Cc1ccc(-c2cc(-c3ccc(Cl)c(F)c3)c3c(=O)[nH]c(=O)[nH]c3n2)cc1 | MTT | – | 48 h | pIC50 | 4.84 |
| CC(=NNC(=O)c1ccccc1O)c1ccc(Nc2nnc(-c3ccc(Cl)cc3)c3ccccc23)cc1 | MTT | 0.312 µM | 24 h | viability | 99.3% |
| CC(=O)Nc1ccc(/C(C)=N/N=c2\sc(C(C)=O)nn2-c2ccc(C)cc2)cc1 | MTT | 2.5 µM | – | viability | 34.6% |
| C[C@@H]1CC[C@@H]([C@](C)(O)Cn2cnc3ccccc32)[C@H](OCc2ccccc2)C1 | MTT | 30 µM | 72 h | inhibition | 98.3% |
